Test results: ChEMBL document CHEMBL2062474, “Discovery and preliminary SAR of bisbenzylisoquinoline alkaloids as inducers of C/EBPα” (Bioorg Med Chem, 2012)

What was measured:
U-937 [1] = test: Cytotoxicity against human U937 cells after 24 hrs by alamar blue assay; assay type: cell-based; conditions: U-937, 24 h
How it was run: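 U937 cells exposed to test sample for 24 h in 384-well format. Toxicity read by Alamar Blue fluorescence and expressed as growth relative to untreated U937 cells. Value is the concentration giving 50% growth inhibition, from multiple 2-fold doses tested in triplicate.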

U-937 [2] = test: Induction of rat C/EBPalpha expression transfected in human U937 cells after 24 hrs by luciferase reporter gene assay relative to ATRA; assay type: functional
How it was run: (§1)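 Engineered U937 line (4X C/EBPα binding site driving a luciferase reporter) incubated 24 h with or without sample in 384-well plates, in triplicate, across multiple 2-fold doses. Luminescence was read after adding Britelite reagent. ATRA ran on each plate as positive control. Fold induction was normalized to ATRA induction.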

[3] = Cytotoxicity against human U937 cells assessed as cell growth at 25 uM after 24 hrs by alamar blue assay; assay type: cell-based, U-937; conditions: read-out: Activity
How it was run: (§2)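 U937 cells engineered with a multimerized C/EBPα binding site driving luciferase were incubated with compound in 384-well format, in triplicate, at multiple 2-fold doses. Toxicity was read by Alamar Blue fluorescence. Growth is expressed relative to untreated U937 cells.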

U-937 [4] = test: Induction of rat C/EBPalpha expression transfected in human U937 cells at 25 uM after 24 hrs by luciferase reporter gene assay relative to ATRA; assay type: functional; how it was run: as §1
[5] = Cytotoxicity against human U937 cells assessed as cell growth at 50 uM after 24 hrs by alamar blue assay; assay type: cell-based, U-937; conditions: read-out: Activity; how it was run: as §2
U-937 [6] = test: Induction of rat C/EBPalpha expression transfected in human U937 cells at 50 uM after 24 hrs by luciferase reporter gene assay relative to ATRA; assay type: functional; how it was run: as §1
[7] = Cytotoxicity against human U937 cells assessed as cell growth at 12 uM after 24 hrs by alamar blue assay; assay type: cell-based, U-937; conditions: read-out: Activity; how it was run: as §2
U-937 [8] = test: Induction of rat C/EBPalpha expression transfected in human U937 cells at 12 uM after 24 hrs by luciferase reporter gene assay relative to ATRA; assay type: functional; how it was run: as §1
[9] = Cytotoxicity against human U937 cells assessed as cell growth at 3.1 uM after 24 hrs by alamar blue assay; assay type: cell-based, U-937; conditions: read-out: Activity
How it was run: (§3)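 U937 cells incubated 24 h with test sample in multiple 2-fold doses, tested in triplicate, in 384-well format. Cell growth read by Alamar Blue fluorescence relative to untreated U937 cells. Value is growth at the concentration giving maximum C/EBPα fold induction.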

U-937 [10] = test: Induction of rat C/EBPalpha expression transfected in human U937 cells at 3.1 uM after 24 hrs by luciferase reporter gene assay relative to ATRA; assay type: functional
How it was run: (§4)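 U937 cells carry a luciferase reporter driven by a multimerized C/EBPα binding site (U937 4X C/EBPα). Cells incubated 24 h with or without test sample in 384-well plates, then luciferase read by luminescence. ATRA included on each plate as positive control, and fold induction normalized to ATRA. Multiple 2-fold doses tested in triplicate.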

[11] = Cytotoxicity against human U937 cells assessed as cell growth at 6.2 uM after 24 hrs by alamar blue assay; assay type: cell-based, U-937; conditions: read-out: Activity; how it was run: as §3
U-937 [12] = test: Induction of rat C/EBPalpha expression transfected in human U937 cells at 6.2 uM after 24 hrs by luciferase reporter gene assay relative to ATRA; assay type: functional; how it was run: as §4
U-937 [13] = test: Induction of rat C/EBPalpha expression transfected in human U937 cells at 0.78 uM after 24 hrs by luciferase reporter gene assay relative to ATRA; assay type: functional; how it was run: as §4
[14] = Cytotoxicity against human U937 cells assessed as cell growth at 0.78 uM after 24 hrs by alamar blue assay; assay type: cell-based, U-937; conditions: read-out: Activity; how it was run: as §3
HL-60 = test: Induction of rat C/EBPalpha expression transfected in human HL60 cells after 24 hrs by luciferase reporter gene assay relative to control; assay type: functional
U-937 [15] = test: Induction of rat C/EBPalpha expression transfected in human U937 cells after 24 hrs by luciferase reporter gene assay relative to control; assay type: functional; how it was run: as §4

COc1cc2c(cc1Oc1ccc(OC)c3c1C[C@H]1c4c(cc(OC)c(OC)c4-3)CCN1C)C[C@H]1c3c(cc(OC)c(OC)c3-2)CCN1C
IC50 (U-937 [1]): > 50 µM
MED (U-937 [2]): >50 µM
viability at 24 h, 25 µM [3]: 61%
fold change (FC) (U-937 [4]): 0.9

COc1cc2c3cc1Oc1c(OC)c(OC)cc4c1[C@@H](Cc1ccc(O)c(c1)Oc1ccc(cc1)C[C@@H]3N(C)CC2)N(C)CC4 [BERBAMINE]
IC50 (U-937 [1]): > 50 µM
viability at 24 h, 50 µM [5]: 70%
fold change (FC) (U-937 [6]): 1.2
MED (U-937 [2]): 25 µM

COc1ccc2cc1Oc1ccc(cc1)C[C@H]1c3c(cc4c(c3Oc3cc5c(cc3OC)CCN(C)[C@@H]5C2)OCO4)CCN1C [CEPHARANTHINE]
IC50 (U-937 [1]): > 50 µM
viability at 24 h, 12 µM [7]: 87%
MED (U-937 [2]): 12 µM
fold change (FC) (U-937 [8]): 1

COc1cc2c3cc1Oc1cc(ccc1O)C[C@@H]1c4c(cc(OC)c(O)c4Oc4cccc(c4)C[C@H]3N(C)CC2)CCN1C [CHONDODENDRINE]
IC50 (U-937 [1]): > 50 µM
MED (U-937 [2]): 12 µM
fold change (FC) (U-937 [4]): 1.9

COc1cc2c3c(O)c1OCc1ccc(cc1)C[C@@H]1c4c(cc(OC)c(OC)c4Oc4ccc(cc4)CC3=NCC2)CCN1C [CISSAMPAREINE]
viability at 24 h, 3.1 µM [9]: 78%
IC50 (U-937 [1]): > 50 µM
fold change (FC) (U-937 [10]): 0.5
MED (U-937 [2]): >50 µM

COc1ccc2cc1Oc1ccc(cc1)CC1=NCCc3cc(OC)c(OC)c(c31)Oc1cc3c(cc1OC)CCN(C)[C@@H]3C2 [EPISTEPHANINE]
viability at 24 h, 6.2 µM [11]: 99%
IC50 (U-937 [1]): > 50 µM
fold change (FC) (U-937 [12]): 0.9
MED (U-937 [2]): >50 µM

COc1ccc2cc1Oc1ccc(cc1)C[C@H]1c3cc(c(OC)cc3CCN1C)Oc1c(OC)c(OC)cc3c1[C@H](C2)N(C)CC3 [FANCHININ]
IC50 (U-937 [1]): > 50 µM
MED (U-937 [2]): >50 µM
viability at 24 h, 25 µM [3]: 69%
fold change (FC) (U-937 [4]): 0.9

COc1ccc2cc1Oc1ccc(cc1)C[C@H]1c3cc(c(OC)cc3CCN1C)Oc1c(O)c(OC)cc3c1[C@H](C2)N(C)CC3 [FANGCHINOLINE]
IC50 (U-937 [1]): > 50 µM
viability at 24 h, 50 µM [5]: 102%
fold change (FC) (U-937 [6]): 2
MED (U-937 [2]): 25 µM

COc1cc2c3cc1Oc1c(OC)c(OC)cc4c1[C@H](Cc1ccc(O)c(c1)-c1cc(ccc1OC)C[C@H]3N(C)CC2)N(C)CC4 [FUNIFERINE]
IC50 (U-937 [1]): > 50 µM
viability at 24 h, 50 µM [5]: 94%
fold change (FC) (U-937 [6]): 2.2
MED (U-937 [2]): 12 µM

COc1cc2c(cc1O)[C@H]1Cc3c(cc(OC)c(OC)c3Oc3cc4c(cc3OC)CCN(C)[C@@H]4Cc3ccc(O)cc3)[C@@H](C2)N1C [HERVELINE O]
IC50 (U-937 [1]): > 50 µM
MED (U-937 [2]): >50 µM
viability at 24 h, 25 µM [3]: 108%
fold change (FC) (U-937 [4]): 0.46

COc1ccc2cc1Oc1ccc(cc1)C[C@H]1c3c(cc(OC)c(O)c3Oc3cc4c(cc3OC)CCN(C)[C@@H]4C2)CCN1C [HOMOAROMOLINE]
IC50 (U-937 [1]): > 50 µM
viability at 24 h, 50 µM [5]: 80%
fold change (FC) (U-937 [6]): 1.9
MED (U-937 [2]): 3.1 µM

COc1ccc2cc1Oc1ccc(cc1)C[C@@H]1c3cc(c(OC)cc3CCN1C)Oc1c(OC)c(OC)cc3c1[C@H](C2)N(C)CC3 [ISOTETRANDRINE]
IC50 (U-937 [1]): > 50 µM
MED (U-937 [2]): 12 µM
viability at 24 h, 25 µM [3]: 69%
fold change (FC) (U-937 [4]): 1.2

COc1ccc(CC2c3cc(OC)c(OC)cc3CCN2C)cc1OC (stereo unspecified) [LAUDANOSINE]
MED (U-937 [2]): >50 µM
fold change (FC) (U-937 [4]): 0

COc1ccc2cc1Oc1ccc(cc1)C[C@H]1NCCc3cc(OC)c(cc31)Oc1c(O)c(OC)cc3c1CCN(C)[C@@H]3C2 [NORPANURENSINE]
IC50 (U-937 [1]): > 50 µM
viability at 24 h, 50 µM [5]: 113%
fold change (FC) (U-937 [6]): 2.5
MED (U-937 [2]): 12 µM

COc1cc2c3cc1Oc1c(O)c(OC)cc4c1[C@@H](Cc1ccc(O)c(c1)Oc1ccc(cc1)C[C@@H]3N(C)CC2)N(C)CC4 [OBAMEGINE]
IC50 (U-937 [1]): 25 µM
viability at 24 h, 12 µM [7]: 89%
MED (U-937 [2]): 3 µM
fold change (FC) (U-937 [8]): 2.6

COc1ccc2cc1Oc1ccc(cc1)C[C@@H]1c3cc(c(OC)cc3CCN1C)Oc1c(OC)c(OC)cc3c1[C@@H](C2)N(C)CC3 [PHAEANTHINE]
IC50 (U-937 [1]): 50 µM
viability at 24 h, 12 µM [7]: 104%
MED (U-937 [2]): >50 µM
fold change (FC) (U-937 [8]): 0.75

COC1=CC2=C3[C@H](Cc4cc5c(c(c4)Oc4ccc(cc4)C[C@H]4c6cc7c(cc6CCN4C)OC[C@@]3(O7)C1=O)OCO5)N(C)CC2 [REPANDULINE]
IC50 (U-937 [1]): > 50 µM
viability at 24 h, 50 µM [5]: 67%
fold change (FC) (U-937 [6]): 1.5
MED (U-937 [2]): 50 µM

COc1ccc2cc1Oc1ccc(cc1)C[C@@H]1c3c(cc(OC)c4c3Oc3cc5c(cc3O4)CCN[C@@H]5C2)CCN1C [TELOBINE]
viability at 24 h, 3.1 µM [9]: 82%
IC50 (U-937 [1]): 12 µM
fold change (FC) (U-937 [10]): 1.9
MED (U-937 [2]): 1.5 µM

COc1cc2c3cc1Oc1c(OC)c(OC)cc4c1[C@H](Cc1cc5c(c(c1)Oc1ccc(cc1)C[C@@H]3N(C)CC2)OCO5)N(C)CC4 [TENUIPINE]
IC50 (U-937 [1]): > 50 µM
MED (U-937 [2]): 25 µM
viability at 24 h, 25 µM [3]: 105%
fold change (FC) (U-937 [4]): 1.4

COc1ccc(C[C@H]2c3cc(OC)c(OC)c(OC)c3CC[N+]2(C)C)cc1Oc1ccc(C[C@H]2c3cc4c(c(OC)c3CC[N+]2(C)C)OCO4)cc1.[I-].[I-] [THALISTYLINE DIMETHOIODIDE]
viability at 24 h, 3.1 µM [9]: 116%
IC50 (U-937 [1]): > 50 µM
fold change (FC) (U-937 [10]): 0.4
MED (U-937 [2]): >50 µM

COc1ccc(C[C@H]2c3cc(OC)c(OC)c(OC)c3CC[N+]2(C)C)cc1Oc1ccc(C[C@H]2c3cc(OC)c4c(c3CCN2C)OCO4)cc1.[Cl-] [THALISTYLINE]
fold change (FC) (U-937 [13]): 0.9
viability at 24 h, 0.78 µM [14]: 133%
IC50 (U-937 [1]): > 50 µM
MED (U-937 [2]): >50 µM

COc1ccc2cc1-c1cc(ccc1O)C[C@H]1c3cc4c(cc3CCN1C)Oc1c(OC)cc3c(c1O4)[C@H](C2)N(C)CC3 [TILIACORININE]
IC50 (U-937 [1]): 25 µM
viability at 24 h, 12 µM [7]: 63%
MED (U-937 [2]): 12 µM
fold change (FC) (U-937 [8]): 1.9

CC1=C(/C=C/C(C)=C/C=C/C(C)=C/C(=O)O)C(C)(C)CCC1 [TRETINOIN]
fold change (FC) (HL-60): 2
fold change (FC) (U-937 [15]): 2

COc1cc2c3c4c1Oc1cc5c(cc1O4)[C@@H](Cc1ccc(O)c(c1)Oc1ccc(cc1)C[C@@H]3N(C)CC2)N(C)CC5 [TRIGILLETINE]
viability at 24 h, 3.1 µM [9]: 108%
IC50 (U-937 [1]): 50 µM
fold change (FC) (U-937 [10]): 0.8
MED (U-937 [2]): >50 µM
